Screening results as filed in PubChem BioAssay.
CASP6 VEID inh: caspase-6 (human) enzyme inhibition; P55212; purified caspase-6, Z-VEID-R110 cleavage fluorescence; inhibition, % at 12.5 µM; 350,000 compounds, 0.53% hits; AID 686996;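 active means mean inhibition across replicates at least about 35%, with every replicate also reaching that limit, limit read from the data; inconclusive means only one of the two criteria met; inactive means neither criterion met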;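 further: 0% = median of neutral control wells and 100% = no fluorescence left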
S100A4 inh HTS: inhibitors of human S100A4 binding to myosin IIA peptide; P26447; S100A4/TAMRA-MyoIIA peptide fluorescence polarization; inhibition, % at 10.7 µM; 360,000 compounds, 0.14% hits;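 active means mean inhibition of at least 70% across replicates, with every replicate also reaching that level; inconclusive means mean inhibition reaches 70% but some replicates fall short; inactive means mean inhibition below 70%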
Target sequence (P26447 whole entry, looked up): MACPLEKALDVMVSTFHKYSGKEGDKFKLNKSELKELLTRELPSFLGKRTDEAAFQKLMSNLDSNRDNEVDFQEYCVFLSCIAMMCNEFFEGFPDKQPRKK
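Material: S100A4 monomer protein | Medium: HEPES pH 7.2 with CaCl2, KCl, NaCl, DTT, Triton | Reagent: Labelled myosin peptide probe, 5 nM | Doses: One dose per compound | Times: 5 min incubation before reading | Benchmarks: Neutral control DMSO, positive control TFP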
Xi reactivation: activators of X-chromosome reactivation in mouse fibroblasts. XiGFP mouse fibroblasts, % GFP-positive cells imaging, 3 d; cells co-treated with 5-aza-dC sensitizer; scaled so ellipticine positive control = 100%. activation, % at 7.58 µM. 360,000 compounds, 0.055% hits;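 active means mean normalized replicate activation at least 10% and every replicate at or above 10%; inconclusive means only one of the two criteria met; inactive means mean below 10% and not all replicates reach 10%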;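 further: 0% = median of on-plate neutral control wells and 100% = ellipticine 6 µM median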
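Material: SV40-immortalized XiGFP fibroblast cells, line 68-5-11 | Buffer or medium: DMEM containing 5-aza-dC | Dosing: One concentration, pinned | Times: 3 d treatment, 15 min room-temperature fixation | Controls: Ellipticine 6 µM positive control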
AF4-AF9 inh: blocks AF4 peptide binding to human AF9 | P42568 | AlphaScreen, biotin-AF4 peptide binding to FLAG-AF9 | inhibition, % at 10 µM | 350,000 compounds, 0.47% hits | AID 651704;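 active means every replicate reaching a set inhibition limit, whatever the replicate mean, cut at about 25% in these data; inconclusive means mean inhibition reaches that limit but some replicates miss it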;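 further: 0% = plate neutral control median and 100% = total signal loss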
Target sequence (P42568 whole entry, looked up): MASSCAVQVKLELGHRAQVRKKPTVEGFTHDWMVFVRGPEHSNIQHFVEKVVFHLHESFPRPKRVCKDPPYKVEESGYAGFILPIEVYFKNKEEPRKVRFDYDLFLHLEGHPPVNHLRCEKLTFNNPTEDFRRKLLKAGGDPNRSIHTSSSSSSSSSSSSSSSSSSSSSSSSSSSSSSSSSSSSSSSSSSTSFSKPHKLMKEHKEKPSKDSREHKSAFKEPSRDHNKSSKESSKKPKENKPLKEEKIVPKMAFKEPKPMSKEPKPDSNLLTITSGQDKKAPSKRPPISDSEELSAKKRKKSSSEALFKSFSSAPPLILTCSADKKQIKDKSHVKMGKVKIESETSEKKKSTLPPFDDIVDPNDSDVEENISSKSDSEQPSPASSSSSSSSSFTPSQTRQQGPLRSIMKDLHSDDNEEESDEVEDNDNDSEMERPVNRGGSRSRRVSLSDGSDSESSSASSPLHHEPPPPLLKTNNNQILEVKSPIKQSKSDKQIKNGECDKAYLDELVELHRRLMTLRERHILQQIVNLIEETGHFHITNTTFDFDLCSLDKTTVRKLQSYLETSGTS
RAD54 inh: inhibitors of human RAD54 branch migration; RAD54 Holliday junction branch migration, FAM/BHQ fluorescence; inhibition, % at 10.4 µM; 360,000 compounds, 0.14% hits;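 active means mean normalized replicate activity at least 40 and at least half of replicates scoring 40 or more; inconclusive means only one of the two criteria met; inactive means mean below 40 and under half of replicates reaching 40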;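 further: 0% = median of neutral control wells and 100% = median of positive control wells; inhibitors cause a drop in the FAM fluorescence signal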
RAD52 anneal inh: blocks human RAD52 DNA annealing; 360,000 compounds, 0.46% hits; inhibition, % at 18.7 µM; recombinant RAD52 DNA annealing, FRET fluorescence; AID 651710;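 active means every replicate showing at least 50% inhibition; inconclusive means mean inhibition at least 50% but not in every replicate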
DNA binding: counter-screen for Rad54 inhibitors: DNA binding compounds | shares compounds with RAD54 inh | Acridine orange-DNA displacement, fluorescence polarization, 20 min | AC50, µM (series often up to 35 µM), for the others: at the top dose activity change, negative = DNA binding | 460 compounds, 8% hits;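 active means signal drop giving an AC50 within twice the top valid tested concentration of each sample, actives reach about 35 µM in these data; inactive means activity opposite to expected, plus the rest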;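 further: polarization loss reports compound binding to salmon sperm DNA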
Alpha interfer: AlphaScreen signal interference counter-screen hit; 530 compounds, 45% hits; signal luminescence; AC50, µM (doses to about 12 µM), for inactives: at the top dose activity change, negative = inhibition; AID 720494; shares compounds with AF4-AF9 inh; cut-off not given, nearly all actives have AC50 up to about 14 µM
DNA binder FP: counter-screen for RAD52 inhibitors: DNA binding compounds; shares compounds with RAD52 anneal inh; AID 652128; AC50, µM; 1,000 compounds, 8% hits; Salmon sperm DNA/acridine orange FP displacement;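 active means fitted half-maximal concentration for signal loss at or below twice the highest dose tested, in every separate run, actives reach about 64 µM in these data; inconclusive means runs disagree, or flat partial signal loss, or poor fit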
* marks the source's active call; other numbers are inactive results; i = inactive; ? = inconclusive; . = no result given. Shown are actives, neighbours in structure and some others; about 1.3% of the full set was active somewhere.

SMILES	CASP6 VEID inh	S100A4 inh HTS	Xi reactivation	AF4-AF9 inh	RAD54 inh	RAD52 anneal inh	DNA binding	DNA binder FP	others
COc1ccccc1-c1ccc2c(c1)O[C@H](CN(C)S(=O)(=O)c1ccc(F)cc1)[C@@H](C)CN([C@@H](C)CO)S2(=O)=O	-0.3	0.3	-0.1	0.0	-0.9	19.3	.	.
NC(=O)c1ccc2c(=O)n3c(-c4cc(Cl)c(N)c(Cl)c4)csc3nc2c1	-2.3	-0.1	0.5	-4.9	-5.2	9.1	.	.
COc1nc(NCCc2ccc(OC)c(OC)c2)nc(OC)n1	.	.	.	.	3.3	.	.	.
CCN1CCN(c2cc(C)c3cc(NC(=S)N4CCC5(CC4)OCCO5)ccc3n2)CC1	-19.5	4.4	0.6	-39.4	?	55.8*	-11.6%	i
O=C(C[C@H]1CC[C@H]2[C@@H](COC[C@H](O)CN2S(=O)(=O)c2ccc(F)cc2)O1)NCC1CC1	1.0	6.0	0.0	3.7	-21.5	-3.3	.	.
Cc1ccc(-c2nc(NCCN(C)C)c3ccccc3n2)cc1	-20.2	1.7	0.0	0.3	77.9*	71.2*	-20.2%	i
C[C@@H]1CCCCO[C@@H](CN(C)Cc2ccc(C(=O)O)cc2)[C@@H](C)CN([C@@H](C)CO)C(=O)c2cc(NC(=O)CCC(F)(F)F)ccc2O1	0.3	-1.0	-1.1	-1.3	1.8	10.4	.	.
CCOC(=O)c1cnc2c(ccc3ccccc32)c1NCCCN(C)C	-10.7	1.9	-0.1	0.2	123.5*	96.4*	-18.5%	?
CC(C)NC(=O)N(C)C[C@H]1Oc2c(N)cccc2C(=O)N(C)C[C@H]1C	.	.	0.4	.	.	.	.	.
OC[C@@H]1[C@H](c2ccc(-c3ccc(F)cc3)cc2)[C@H]2CN(Cc3ccccn3)CCCCN12	-18.4	-13.0	0.0	6.7	9.7	10.8	.	.
CC(=O)Nc1cc(-c2ccc(N3CCN(C)CC3)cc2)cn2c(-c3cccc(C(C)=O)c3)cnc12	-55.4	-0.4	0.0	16.7	79.4*	70.0*	-2.4%	i
COc1ccc(-c2cc(NC=O)c3ncc(-c4cccc(C(=O)NCCN(C)C)c4)n3c2)cc1	-68.9	-4.2	0.1	26.3*	68.9*	89.9*	16.6%	i	Alpha interfer=-25.4%
Cn1nc(-c2ccccc2)cc1NS(=O)(=O)c1ccc(C#N)cc1	-5.3	-4.4	1.4	-3.0	?	-7.3	-8.2%	.
CCOC(=O)c1c(-c2ccc(-c3ccccc3)cc2)csc1NC(=O)CNCCN(C)C	-216.5	-10.3	1.8	31.5*	53.5*	95.2*	5.1%	i	Alpha interfer=-32.0%
CCN1CCN(c2ccc(S(=O)(=O)N3CCCCC3)cc2NC(=O)/C=C/c2ccc([N+](=O)[O-])cc2)CC1	-4.1	-13.7	1.4	14.1	-4.0	11.6	.	.
Nc1c2ccccc2nc2ccccc12	-5.0	-0.8	1.2	-2.3	121.2*	97.8*	26µM*	32.7µM*
COc1ccc(C)c2sc(N(CCN(C)C)C(=O)c3ccc4ccccc4c3)nc12	-22.7	-4.3	0.2	29.0*	51.6*	73.2*	-16.4%	i
COc1ccc(Nc2c3ccccc3nc3ccccc23)cc1	1.4	1.7	-0.1	13.0	100.7*	73.2*	26.8µM*	10.6µM*
COc1cc(Nc2c3ccccc3nc3ccccc23)cc(OC)c1OC	2.6	-2.2	0.0	31.3*	76.2*	55.1*	-13.2%	i	Alpha interfer=12.5µM*
Cc1cc(C)cc(OCC(O)CN2CCC(CN3C(=O)c4cccc5cccc(c45)C3=O)CC2)c1 (stereo not given)	2.3	-2.8	-0.2	29.7*	65.6*	95.5*	-14.6%	i	Alpha interfer=-33.1%
CN(C)C(=O)C[C@H]1C[C@@H]2c3cc(NC(=O)c4ccc5c(c4)OCO5)ccc3O[C@@H]2[C@@H](CO)O1	0.4	0.1	-0.1	-0.5	-0.1	4.0	.	.
CN(C)CCNC(=O)c1cccc(-c2cnc3c(NC=O)cc(-c4ccc(F)cc4)cn23)c1	-44.9	-7.4	0.0	12.8	54.8*	92.2*	1.1%	i
CCOC(=O)C1=C(C)NC(C)=C(C(=O)OCC)C1C(=O)OCC(=O)NCc1ccccc1	3.1	1.5	0.3	-2.1	.	-9.5	.	.
COc1ccc2c3c(n(C)c2c1)[C@H](CO)N(C)CC31CCN(S(C)(=O)=O)CC1	.	.	0.3	.	.	.	.	.
CC(C)CSc1ncc(-c2cccc(C(F)(F)F)c2)cn1	.	.	.	.	?	.	-12.9%	.
SMILES	CASP6 VEID inh	S100A4 inh HTS	Xi reactivation	AF4-AF9 inh	RAD54 inh	RAD52 anneal inh	DNA binding	DNA binder FP	others
CO[C@H](CN(C)C(=O)Nc1ccc(F)cc1)[C@@H](C)CN(Cc1ccccc1Cl)[C@H](C)CO	-1.4	0.9	0.1	0.7	-2.1	4.1	.	.
CCC(=O)N(C)C[C@H]1Oc2cc(C#Cc3ccncc3)ccc2S(=O)(=O)N([C@@H](C)CO)C[C@H]1C	-2.1	-11.6	0.3	-5.7	5.6	-4.2	.	.
CC(=O)Nc1cc(-c2cccc(C(=O)NCCN(C)C)c2)cn2c(-c3ccc(S(C)(=O)=O)cc3)cnc12	-27.4	-4.8	0.1	-0.5	56.5*	92.2*	-17.2%	i
CCOC(=O)N1CCN(S(=O)(=O)c2ccc(C(=O)Nc3sc4c(c3C(=O)OC)CCN(C)C4)cc2)CC1	-21.7	0.9	0.2	1.6	?	-76.5	-6.7%	.
N#CCCN1CCN(Cn2c3ccccc3c3ccccc32)CC1	.	.	.	.	4.7	.	.	.
O=C(C1CCC1)N1CC(=O)N2[C@H](CO)[C@H](c3ccc(Br)cc3)[C@H]2C1	1.6	3.5	0.0	-1.9	.	13.1	.	.
CC1CN(C(=O)C2CCCCC2)C(C)CN1C(=O)C1CCCCC1 (stereo not given)	.	.	.	.	4.9	.	.	.
COc1cc(O)c(C(CC(=O)N2CCCC(C)C2)c2ccc(N(C)C)cc2)c(OC)c1 (stereo not given)	-1.9	-8.5	-0.4	19.0	-3.9	-12.1	.	.
COc1ccc2nc3cc(Cl)ccc3c(Nc3cc(CN4CCCC4)c(O)c(CN4CCCC4)c3)c2n1	4.9	2.4	2.7	47.0*	124.5*	100.9*	3.72µM*	4.02µM*
N=c1n(CCN2CCCCC2)c2ccccc2n1CC(=O)c1cccc([N+](=O)[O-])c1	-3.0	-10.5	-0.1	1.0	86.5*	75.4*	-10.0%	i
CCCN1CCN(C(=S)Nc2ccc3nc(N4CCN(CC)CC4)cc(C)c3c2)CC1	-50.3	7.7	0.9	6.7	61.8*	88.9*	3.4%	i
